In ChEMBL document CHEMBL1137696, “Preparation and in vitro evaluation of benzylsulfanyl benzoxazole derivatives as potential antituberculosis agents” (2009) one finds MIC data, which are given here for eleven compounds.

Common to all, as to type: functional
Assay [1] relates to Mycobacterium tuberculosis. Description: Antimycobacterial activity against Mycobacterium tuberculosis CNCTC My 331/88 after 14 days by micromethod. Conditions: CNCTC My 331/88, 336 h. The gist of the method: (§1)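 MIC by micromethod in Šula semisynthetic medium. Compounds added as DMSO solutions at 1000, 500, 250, 125, 62, 32, 16, 8, 4 and 2 µmol/L. Incubated at 37 °C and read at 14 and 21 days. MIC taken as the lowest concentration that inhibited mycobacterial growth, expressed in µmol/L. INH run as standard. Strains from CNCTC.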

Assay [2] deals with Mycobacterium tuberculosis. Description: Antimycobacterial activity against Mycobacterium tuberculosis CNCTC My 331/88 after 21 days by micromethod. The note with it: CNCTC My 331/88, 504 h. The gist of the method:
as §1

The subject of assay [3] is Mycobacterium kansasii. The assay can be described thus: Antimycobacterial activity against Mycobacterium kansasii CNCTC My 235/80 after 7 days by micromethod. Conditions: CNCTC My 235/80, 168 h. The gist of the method:
(§2)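 Micromethod MIC in Šula semisynthetic medium, with compounds added as DMSO solutions at 1000, 500, 250, 125, 62, 32, 16, 8, 4 and 2 µmol/L. Cultures were incubated at 37 °C, and M. kansasii was read at 7, 14 and 21 days. MIC is the lowest concentration at which mycobacterial growth was inhibited. INH served as standard. Strain 6509/96 was a clinical isolate.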

For assay [4], the system named is Mycobacterium kansasii. The assay can be described thus: Antimycobacterial activity against Mycobacterium kansasii CNCTC My 235/80 after 14 days by micromethod. Conditions: CNCTC My 235/80, 336 h. The gist of the method: as §2
Assay [5] has as its system Mycobacterium kansasii. The assay can be described thus: Antimycobacterial activity against Mycobacterium kansasii CNCTC My 235/80 after 21 days by micromethod. Conditions: CNCTC My 235/80, 504 h. The gist of the method: as §2
Assay [6] deals with Mycobacterium kansasii. Description: Antimycobacterial activity against Mycobacterium kansasii 6509/96 after 7 days by micromethod. Conditions: 6509/96, 168 h. The gist of the method: as §2
Assay [7] concerns Mycobacterium kansasii. The assay can be described thus: Antimycobacterial activity against Mycobacterium kansasii 6509/96 after 14 days by micromethod. Conditions: 6509/96, 336 h. The gist of the method:
as §2

For assay [8], the system named is Mycobacterium kansasii. Description: Antimycobacterial activity against Mycobacterium kansasii 6509/96 after 21 days by micromethod. The note with it: 6509/96, 504 h. The gist of the method: as §2
Assay [9] deals with Mycobacterium avium. The assay can be described thus: Antimycobacterial activity against Mycobacterium avium CNCTC My 330/88 after 14 days by micromethod. Conditions: CNCTC My 330/88, 336 h. The gist of the method: as §1
Assay [10] deals with Mycobacterium avium. The assay can be described thus: Antimycobacterial activity against Mycobacterium avium CNCTC My 330/88 after 21 days by micromethod. Conditions: CNCTC My 330/88, 504 h. The gist of the method: as §1

In brackets after ≈: the same amount, converted by molar mass. Bounds are passed on as bounds.

For orientation: MIC means the least concentration at which growth counts as inhibited. Low readings indicate greater potency, high ones weaker potency. Regarding `O=[N+]([O-])c1ccc(CSc2nc3ccccc3o2)cc1`, the MIC in assay [1] is more than 62 µM; in [2] it was more than 125 µM; in [3] it was 32 µM (≈ 9.16 µg/mL); in assay [4] it was 32 µM (≈ 9.16 µg/mL); in [5], more than 62 µM; in assay [6], 32 µM (≈ 9.16 µg/mL). For the same compound, the MIC in assay [7] is 32 µM (≈ 9.16 µg/mL); in assay [8], more than 32 µM; in assay [9] it was more than 32 µM; in assay [10], more than 62 µM.
In the case of `Fc1ccc(CSc2nc3ccccc3o2)cc1F`, the minimum inhibitory concentration (MIC) amounted to 125 µM (≈ 34.7 µg/mL) in assay [1]; 125 µM (≈ 34.7 µg/mL) in [2]; 62 µM (≈ 17.2 µg/mL) in assay [3]; 125 µM (≈ 34.7 µg/mL) in assay [4]; 125 µM (≈ 34.7 µg/mL) in assay [5]; 32 µM (≈ 8.87 µg/mL) in assay [6]. Moreover, the minimal inhibitory concentration (MIC) is 62 µM (≈ 17.2 µg/mL) in assay [7], 125 µM (≈ 34.7 µg/mL) in [8], 62 µM (≈ 17.2 µg/mL) in assay [9] and 125 µM (≈ 34.7 µg/mL) in [10].
Regarding `O=[N+]([O-])c1ccccc1CSc1nc2ccccc2o1`, the minimum inhibitory concentration (MIC) in assay [1] was more than 250 µM; in assay [2] it was more than 250 µM; in assay [3], 125 µM (≈ 35.8 µg/mL); in [4] it was 125 µM (≈ 35.8 µg/mL); in assay [5] it was more than 125 µM; in assay [6], 62 µM (≈ 17.8 µg/mL). Also, the MIC in assay [7] is more than 62 µM; in assay [8], more than 62 µM; in assay [9], more than 125 µM; in assay [10] it was more than 125 µM.
With `Clc1ccc(CSc2nc3ccccc3o2)cc1Cl`, the MIC is more than 125 µM in assay [1]; more than 250 µM in [2]; 32 µM (≈ 9.93 µg/mL) in assay [3]; 62 µM (≈ 19.2 µg/mL) in [4]; 125 µM (≈ 38.8 µg/mL) in assay [5]; 62 µM (≈ 19.2 µg/mL) in assay [6]. The minimum inhibitory concentration (MIC) in assay [7] worked out at 62 µM (≈ 19.2 µg/mL); in [8], 125 µM (≈ 38.8 µg/mL); in assay [9], 62 µM (≈ 19.2 µg/mL); in assay [10], 62 µM (≈ 19.2 µg/mL).
As for `Clc1ccccc1CSc1nc2ccccc2o1`, the minimum inhibitory concentration (MIC) in [1] is more than 250 µM; in [2], more than 250 µM; in assay [3], 32 µM (≈ 8.82 µg/mL); in [4] it was 32 µM (≈ 8.82 µg/mL); in assay [5] it was 62 µM (≈ 17.1 µg/mL); in [6], 62 µM (≈ 17.1 µg/mL). For the same compound, the MIC in assay [7] was 62 µM (≈ 17.1 µg/mL); in assay [8] it was 125 µM (≈ 34.5 µg/mL); in assay [9], 125 µM (≈ 34.5 µg/mL); in assay [10], 125 µM (≈ 34.5 µg/mL).
`COc1cccc(CSc2nc3ccccc3o2)c1`: the MIC was found to be 125 µM (≈ 33.9 µg/mL) in assay [1]; 250 µM (≈ 67.8 µg/mL) in assay [2]; 32 µM (≈ 8.68 µg/mL) in assay [3]; 32 µM (≈ 8.68 µg/mL) in [4]; 62 µM (≈ 16.8 µg/mL) in [5]; 32 µM (≈ 8.68 µg/mL) in assay [6]. Further, the MIC in assay [7] was 32 µM (≈ 8.68 µg/mL); in assay [8], 62 µM (≈ 16.8 µg/mL); in [9], 32 µM (≈ 8.68 µg/mL); in [10], 32 µM (≈ 8.68 µg/mL).
Take `Cc1ccc(CSc2nc3ccccc3o2)cc1`: the MIC is more than 500 µM in assay [1]; more than 500 µM in assay [2]; 62 µM (≈ 15.8 µg/mL) in assay [3]; 62 µM (≈ 15.8 µg/mL) in [4]; 125 µM (≈ 31.9 µg/mL) in assay [5]; 62 µM (≈ 15.8 µg/mL) in assay [6]. Also, the MIC was 62 µM (≈ 15.8 µg/mL) in [7], 125 µM (≈ 31.9 µg/mL) in assay [8], 32 µM (≈ 8.17 µg/mL) in assay [9] and 62 µM (≈ 15.8 µg/mL) in assay [10].
As for `Fc1cccc(CSc2nc3ccccc3o2)c1`, the MIC in [1] was 62 µM (≈ 16.1 µg/mL); in assay [2] it was 125 µM (≈ 32.4 µg/mL); in assay [3], 32 µM (≈ 8.3 µg/mL); in assay [4] it was 62 µM (≈ 16.1 µg/mL); in [5] it was 125 µM (≈ 32.4 µg/mL); in [6], 32 µM (≈ 8.3 µg/mL). Besides, the minimal inhibitory concentration (MIC) in assay [7] is 32 µM (≈ 8.3 µg/mL); in [8], 62 µM (≈ 16.1 µg/mL); in [9], 32 µM (≈ 8.3 µg/mL); in [10], 32 µM (≈ 8.3 µg/mL).
On to `Clc1cccc(CSc2nc3ccccc3o2)c1`, for which the MIC in assay [1] came to 62 µM (≈ 17.1 µg/mL); in assay [2], 125 µM (≈ 34.5 µg/mL); in [3], 32 µM (≈ 8.82 µg/mL); in [4], 32 µM (≈ 8.82 µg/mL); in [5], 62 µM (≈ 17.1 µg/mL); in assay [6] it was 32 µM (≈ 8.82 µg/mL). The minimum inhibitory concentration (MIC) in assay [7] is 32 µM (≈ 8.82 µg/mL); in [8] it was 62 µM (≈ 17.1 µg/mL); in assay [9], 32 µM (≈ 8.82 µg/mL); in assay [10], 32 µM (≈ 8.82 µg/mL).
`Fc1ccc(CSc2nc3ccccc3o2)cc1`: the minimum inhibitory concentration (MIC) amounted to 250 µM (≈ 64.8 µg/mL) in assay [1]; 500 µM (≈ 130 µg/mL) in assay [2]; 32 µM (≈ 8.3 µg/mL) in assay [3]; 62 µM (≈ 16.1 µg/mL) in assay [4]; 125 µM (≈ 32.4 µg/mL) in assay [5]; 62 µM (≈ 16.1 µg/mL) in [6]. In addition, the MIC in assay [7] stood at 62 µM (≈ 16.1 µg/mL); in assay [8] it was 125 µM (≈ 32.4 µg/mL); in assay [9], 62 µM (≈ 16.1 µg/mL); in assay [10], 62 µM (≈ 16.1 µg/mL).
As for `Fc1cccc(Cl)c1CSc1nc2ccccc2o1`, the MIC in assay [1] amounted to 62 µM (≈ 18.2 µg/mL); in assay [2], 125 µM (≈ 36.7 µg/mL); in [3] it was 32 µM (≈ 9.4 µg/mL); in [4], 32 µM (≈ 9.4 µg/mL); in assay [5] it was 62 µM (≈ 18.2 µg/mL); in assay [6] it was 32 µM (≈ 9.4 µg/mL). For the same compound, the minimum inhibitory concentration (MIC) in assay [7] came to 32 µM (≈ 9.4 µg/mL); in [8], 62 µM (≈ 18.2 µg/mL); in [9], 62 µM (≈ 18.2 µg/mL); in [10], 62 µM (≈ 18.2 µg/mL).
